Here are results for 14 compounds from ChEMBL document CHEMBL1131147, “7-Arylidenenaltrexones as selective delta1 opioid receptor antagonists” (J Med Chem, 1998).

Experiment [1] is described as follows: Relative affinity for delta and mu receptors. The gist of the method:
(§1)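 Selectivity ratio = DADLE IC50 ratio (MVD) divided by morphine or EK IC50 ratio (GPI), with 100 nM antagonist. Where an IC50 ratio was below or near unity, a value of 1 was used.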

Experiment [2] has as its target Mu-type opioid receptor (Cavia porcellus) (UniProt P97266). Nature of the experiment: Inhibition of morphine binding to Opioid receptor mu 1 of guinea pig ileal longitudinal muscle. An outline of the steps: (§2)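 Electrically stimulated smooth muscle: guinea pig ileal longitudinal muscle with morphine or ethylketazocine, mouse vas deferens with DADLE. Antagonist 100 nM incubated 15 min (30 min in footnoted cases) before agonist. IC50 ratio = agonist IC50 with antagonist divided by control IC50 in the same preparation; mean ± SEM, n shown.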

Experiment [3] addresses Delta-type opioid receptor (Mus musculus) (UniProt P32300). Nature of the experiment: Inhibition of DADLE binding to Opioid receptor delta 1 of mouse vas deferens. An outline of the steps:
as §2

The nature of experiment [4]: Relative affinity for delta and kappa receptors. The gist of the method:
as §1

Experiment [5] concerns the target Kappa-type opioid receptor (Cavia porcellus) (UniProt P41144). Nature of the experiment: Inhibition of ethylketazocine binding to Opioid receptor kappa 1 of guinea pig ileal longitudinal muscle. An outline of the steps: as §2
The target in experiment [6] is Delta-type opioid receptor (Mus musculus) (UniProt P32300). Nature of the experiment: Antagonism of antinociceptive effect of DPDPE against delta 1 opioid receptor in male ICR mice at a sc dose of 5 umol/kg. Format: functional, organism-based. The gist of the method: (§3)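 Male ICR mice, tail-flick antinociception. Antagonist given sc at the stated dose (µmol/kg), pretreatment timed so peak antagonism coincides with the agonist's peak antinociceptive response. Agonists: DPDPE (δ1), DSLET (δ2), morphine (µ), U50488 (κ). ED50 ratio = agonist ED50 with sc antagonist divided by control ED50, with 95% confidence limits.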

Experiment [7] deals with Kappa-type opioid receptor (Mus musculus) (UniProt P33534). Nature of the experiment: Antagonism of antinociceptive effect of U-50,488 against kOpioid receptor kappa 1 in male ICR mice at a sc dose of 5 umol/kg. Format: functional, organism-based. An outline of the steps:
as §3

Experiment [8] has as its target Delta-type opioid receptor (Mus musculus) (UniProt P32300). Nature of the experiment: Antagonism of antinociceptive effect of DSLET against delta 2 opioid receptor in male ICR mice at a sc dose of 5 umol/kg. Format: functional, organism-based. An outline of the steps:
as §3

For experiment [9], the target named is Mu-type opioid receptor (Mus musculus) (UniProt P42866). Nature of the experiment: Antagonism of antinociceptive effect of morphine against Opioid receptor mu 1 in male ICR mice at a sc dose of 16 umol/kg. Type of experiment: functional, organism-based. The gist of the method:
as §3

Experiment [10] deals with Delta-type opioid receptor (Mus musculus) (UniProt P32300). Nature of the experiment: Antagonism of antinociceptive effect of DPDPE against delta 1 opioid receptor in male ICR mice at a sc dose of 16 umol/kg. Format: functional, organism-based. An outline of the steps: as §3
The target in experiment [11] is Mu-type opioid receptor (Mus musculus) (UniProt P42866). Nature of the experiment: Antagonism of antinociceptive effect of morphine against Opioid receptor mu 1 in male ICR mice at a sc dose of 5 umol/kg. Type of experiment: functional, organism-based. The gist of the method:
as §3

Experiment [12] addresses Delta-type opioid receptor (Mus musculus) (UniProt P32300). Nature of the experiment: Antagonism of antinociceptive effect of DSLET against delta 2 opioid receptor in male ICR mice at a sc dose of 16 umol/kg. Type of experiment: functional, organism-based. The gist of the method: as §3
The target in experiment [13] is Kappa-type opioid receptor (Mus musculus) (UniProt P33534). Nature of the experiment: Antagonism of antinociceptive effect of U-50,488 against kOpioid receptor kappa 1 in male ICR mice at a sc dose of 16 umol/kg. Format: functional, organism-based. The gist of the method:
as §3

Experiment [14] has the same target. Nature of the experiment: Antagonism of antinociceptive effect of U-50,488 against Opioid receptor kappa 1 in male ICR mice at a sc dose of 16 umol/kg. Type of experiment: functional, organism-based. The gist of the method: as §3
For experiment [15] the target is unchanged. Nature of the experiment: Antagonism of antinociceptive effect of U-50,488 against Opioid receptor kappa 1 in male ICR mice at a sc dose of 5 umol/kg. Format: functional, organism-based. An outline of the steps:
as §3

Experiment [16] addresses Mu-type opioid receptor (Mus musculus) (UniProt P42866). Nature of the experiment: Antagonism of antinociceptive effect of morphine against Opioid receptor mu 1 in male ICR mice at a sc dose of 5 umol/kg. Type of experiment: functional, organism-based. The gist of the method: as §3

Structures are written as SMILES.

Delta-type opioid receptor (Mus musculus), sequence (P32300 whole entry): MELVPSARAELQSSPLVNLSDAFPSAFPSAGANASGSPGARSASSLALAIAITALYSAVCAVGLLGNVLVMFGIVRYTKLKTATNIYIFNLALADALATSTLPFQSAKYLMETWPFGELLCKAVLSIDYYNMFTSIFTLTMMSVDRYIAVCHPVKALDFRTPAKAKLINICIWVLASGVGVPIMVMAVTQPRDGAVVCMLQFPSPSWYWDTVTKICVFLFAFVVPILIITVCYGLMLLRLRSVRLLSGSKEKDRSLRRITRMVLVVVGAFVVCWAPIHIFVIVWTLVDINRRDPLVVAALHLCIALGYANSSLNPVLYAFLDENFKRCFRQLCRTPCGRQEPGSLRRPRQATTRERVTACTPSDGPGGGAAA
Kappa-type opioid receptor (Mus musculus), sequence (P33534 whole entry): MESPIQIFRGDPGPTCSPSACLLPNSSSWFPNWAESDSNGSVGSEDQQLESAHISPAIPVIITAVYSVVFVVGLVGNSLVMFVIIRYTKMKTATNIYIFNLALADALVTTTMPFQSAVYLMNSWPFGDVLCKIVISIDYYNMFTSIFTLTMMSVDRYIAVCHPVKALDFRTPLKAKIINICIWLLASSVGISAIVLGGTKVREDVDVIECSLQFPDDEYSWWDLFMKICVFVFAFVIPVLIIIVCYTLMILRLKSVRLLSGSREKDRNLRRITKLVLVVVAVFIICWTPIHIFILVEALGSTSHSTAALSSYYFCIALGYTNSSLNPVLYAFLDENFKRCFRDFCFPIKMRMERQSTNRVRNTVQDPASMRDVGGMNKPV
Mu-type opioid receptor (Cavia porcellus), sequence (P97266 whole entry): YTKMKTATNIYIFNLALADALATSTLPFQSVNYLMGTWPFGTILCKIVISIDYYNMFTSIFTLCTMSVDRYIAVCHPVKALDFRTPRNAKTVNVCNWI
Mu-type opioid receptor (Mus musculus), sequence (P42866 whole entry): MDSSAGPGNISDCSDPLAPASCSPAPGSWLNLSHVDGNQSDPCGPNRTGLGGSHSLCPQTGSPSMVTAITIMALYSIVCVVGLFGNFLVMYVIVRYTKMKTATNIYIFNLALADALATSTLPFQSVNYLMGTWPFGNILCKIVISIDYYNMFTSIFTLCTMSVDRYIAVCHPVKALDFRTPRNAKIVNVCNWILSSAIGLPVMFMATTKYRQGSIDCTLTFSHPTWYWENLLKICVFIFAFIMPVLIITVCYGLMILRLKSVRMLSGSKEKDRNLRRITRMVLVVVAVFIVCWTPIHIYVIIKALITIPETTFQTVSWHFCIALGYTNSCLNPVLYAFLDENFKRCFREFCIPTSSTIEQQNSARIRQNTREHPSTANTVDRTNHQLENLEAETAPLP
Kappa-type opioid receptor (Cavia porcellus), sequence (P41144 whole entry): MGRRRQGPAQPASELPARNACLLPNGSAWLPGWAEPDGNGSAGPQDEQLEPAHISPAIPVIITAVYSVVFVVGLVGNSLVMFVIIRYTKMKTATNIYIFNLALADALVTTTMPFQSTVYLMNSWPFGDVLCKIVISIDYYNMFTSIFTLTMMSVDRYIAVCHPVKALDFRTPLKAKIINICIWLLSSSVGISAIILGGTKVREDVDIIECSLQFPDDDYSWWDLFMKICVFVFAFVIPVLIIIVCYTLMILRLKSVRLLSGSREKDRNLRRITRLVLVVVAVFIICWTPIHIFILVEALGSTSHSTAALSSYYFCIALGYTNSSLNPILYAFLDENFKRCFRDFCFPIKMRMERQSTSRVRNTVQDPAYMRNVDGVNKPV

For the compound `O=C1/C(=C\c2cccc([N+](=O)[O-])c2)C[C@@]2(O)C3Cc4ccc(O)c5c4C2(CCN3CC2CC2)[C@H]1O5` (stereo not given in full), the Selectivity ratio in [1] and in [4] was 5.2 throughout. The IC50 ratio is 1.15 in experiment [2], 5.18 in experiment [3] and 0.5 in experiment [5].
For the compound `O=C1/C(=C\c2ccc(F)cc2)C[C@@]2(O)C3Cc4ccc(O)c5c4C2(CCN3CC2CC2)[C@H]1O5` (stereo not given in full), the Selectivity ratio in [1] was 0.9; in [4], 1.1. Besides, the values for the IC50 ratio in experiment [2], in experiment [3] and in experiment [5] were 2.23, 2.01 and 1.86, respectively.
For `O=C1/C(=C\c2ccc(-c3cccc4ccccc34)cc2)C[C@@]2(O)C3Cc4ccc(O)c5c4C2(CCN3CC2CC2)[C@H]1O5` (stereo not given in full), the Selectivity ratio in experiment [1] is 10.3; in [4] it was 6.9. Moreover, the figures for the IC50 ratio in experiment [2], in experiment [3] and in experiment [5] were 1.23, 12.7 and 1.85, respectively.
`Cc1ccc(/C=C2/C[C@@]3(O)C4Cc5ccc(O)c6c5C3(CCN4CC3CC3)[C@@H](O6)C2=O)cc1` (stereo not given in full): the Selectivity ratio in [1] came out at 3.2; in [4] it was 9.1. Also, the figures for the IC50 ratio in experiment [2], in experiment [3] and in [5] were 7.05, 22.3 and 2.45, respectively.
For `O=C1/C(=C\c2ccccc2F)C[C@@]2(O)C3Cc4ccc(O)c5c4C2(CCN3CC2CC2)[C@H]1O5` (stereo not given in full) the same measures were 4.4, 10.3, 3.86, 17 and 1.65.
`COc1ccccc1/C=C1/C[C@@]2(O)C3Cc4ccc(O)c5c4C2(CCN3CC2CC2)[C@@H](O5)C1=O` (stereo not given in full): the Selectivity ratio in experiment [1] came to 14.1; in experiment [4] it was 120. The ED50 ratio in experiment [6] is 2; in [7], 0.47; in experiment [8] it was 0.8; in [9] it was 5.8; in experiment [10], 11.1; in [11] it was 1.03. The ED50 ratio is 6.8 in experiment [12] and 0.84 in [13]. Besides, the results for the IC50 ratio in experiment [2], in experiment [3] and in experiment [5] were 8.49, 120 and 1.05, respectively.
As to `O=C1/C(=C\c2ccc([N+](=O)[O-])cc2)C[C@@]2(O)C3Cc4ccc(O)c5c4C2(CCN3CC2CC2)[C@H]1O5` (stereo not given in full), the values for the Selectivity ratio in [1] and in experiment [4] were 0.4 and 1.9, respectively. Moreover, the IC50 ratio in [2] was 4.42; in [3], 1.9; in experiment [5], 1.07.
As to `COc1cccc(/C=C2/C[C@@]3(O)C4Cc5ccc(O)c6c5C3(CCN4CC3CC3)[C@@H](O6)C2=O)c1` (stereo not given in full), the Selectivity ratio in experiment [1] was found to be 2.8; in experiment [4], 18. Further, the IC50 ratio in experiment [2] was found to be 6.44; in [3], 18; in experiment [5] it was 0.95.
Regarding `O=C1/C(=C\c2cccc(F)c2)C[C@@]2(O)C3Cc4ccc(O)c5c4C2(CCN3CC2CC2)[C@H]1O5` (stereo not given in full), the values for the Selectivity ratio in experiment [1] and in experiment [4] were 2.1 and 12.9, respectively. Also, the IC50 ratio in experiment [2] was determined as 7.83; in experiment [3], 16.3; in [5] it was 1.26.
For `O=C1/C(=C\c2ccccc2Cl)C[C@@]2(O)C3Cc4ccc(O)c5c4C2(CCN3CC2CC2)[C@H]1O5` (stereo not given in full), the Selectivity ratio in experiment [1] and in experiment [4] was 130 each time. Moreover, the ED50 ratio was found to be 3.7 in experiment [6]; 0.87 in [8]; 7.1 in experiment [9]; 11.4 in [10]; 7.2 in experiment [12]; 0.9 in experiment [14]. Also, the ED50 ratio in experiment [15] is 0.73; in experiment [16], 0.53. Also, the values for the IC50 ratio in experiment [2], in experiment [3] and in experiment [5] were 1.34, 130 and 0.85, respectively.
As to `COC(=O)c1ccc(/C=C2/C[C@@]3(O)C4Cc5ccc(O)c6c5C3(CCN4CC3CC3)[C@@H](O6)C2=O)cc1` (stereo not given in full), the Selectivity ratio in experiment [1] was determined as 3.8; in experiment [4], 14.6. The IC50 ratio in [2] amounted to 3.81; in [3] it was 14.6; in experiment [5], 0.62.
Turning to `O=C1/C(=C\c2ccc(-c3ccc4ccccc4c3)cc2)C[C@@]2(O)C3Cc4ccc(O)c5c4C2(CCN3CC2CC2)[C@H]1O5` (stereo not given in full), the Selectivity ratio in experiment [1] came to 3.5; in experiment [4], 11.6. The IC50 ratio in [2] is 3.32; in experiment [3] it was 11.6; in experiment [5] it was 1.07.
For `O=C1/C(=C\c2ccccc2)C[C@@]2(O)[C@H]3Cc4ccc(O)c5c4[C@@]2(CCN3CC2CC2)[C@H]1O5`, the Selectivity ratio in experiment [1] was 2.7; in experiment [4], 17.5. The values for the IC50 ratio in experiment [2], in experiment [3] and in experiment [5] were 13.1, 35 and 2, respectively. Also, the ED50 ratio amounted to 5.7 in [9], 16.8 in experiment [10], 9.6 in [12] and 1.8 in [14].
For `COc1ccc(/C=C2/C[C@@]3(O)C4Cc5ccc(O)c6c5C3(CCN4CC3CC3)[C@@H](O6)C2=O)cc1` (stereo not given in full), the Selectivity ratio is 1.5 in experiment [1] and 5.5 in [4]. Also, the values for the IC50 ratio in [2], in [3] and in experiment [5] were 3.75, 5.52 and 0.92, respectively.
